Source: ChEMBL document CHEMBL1131626 (J Med Chem, 1998)
One block for each compound: values may come before it.

Key:
[1] = target: T1, Progesterone receptor (Homo sapiens) (UniProt P06401); experiment: Efficacy for progesterone receptor relative to progesterone
T1 sequence (whole entry): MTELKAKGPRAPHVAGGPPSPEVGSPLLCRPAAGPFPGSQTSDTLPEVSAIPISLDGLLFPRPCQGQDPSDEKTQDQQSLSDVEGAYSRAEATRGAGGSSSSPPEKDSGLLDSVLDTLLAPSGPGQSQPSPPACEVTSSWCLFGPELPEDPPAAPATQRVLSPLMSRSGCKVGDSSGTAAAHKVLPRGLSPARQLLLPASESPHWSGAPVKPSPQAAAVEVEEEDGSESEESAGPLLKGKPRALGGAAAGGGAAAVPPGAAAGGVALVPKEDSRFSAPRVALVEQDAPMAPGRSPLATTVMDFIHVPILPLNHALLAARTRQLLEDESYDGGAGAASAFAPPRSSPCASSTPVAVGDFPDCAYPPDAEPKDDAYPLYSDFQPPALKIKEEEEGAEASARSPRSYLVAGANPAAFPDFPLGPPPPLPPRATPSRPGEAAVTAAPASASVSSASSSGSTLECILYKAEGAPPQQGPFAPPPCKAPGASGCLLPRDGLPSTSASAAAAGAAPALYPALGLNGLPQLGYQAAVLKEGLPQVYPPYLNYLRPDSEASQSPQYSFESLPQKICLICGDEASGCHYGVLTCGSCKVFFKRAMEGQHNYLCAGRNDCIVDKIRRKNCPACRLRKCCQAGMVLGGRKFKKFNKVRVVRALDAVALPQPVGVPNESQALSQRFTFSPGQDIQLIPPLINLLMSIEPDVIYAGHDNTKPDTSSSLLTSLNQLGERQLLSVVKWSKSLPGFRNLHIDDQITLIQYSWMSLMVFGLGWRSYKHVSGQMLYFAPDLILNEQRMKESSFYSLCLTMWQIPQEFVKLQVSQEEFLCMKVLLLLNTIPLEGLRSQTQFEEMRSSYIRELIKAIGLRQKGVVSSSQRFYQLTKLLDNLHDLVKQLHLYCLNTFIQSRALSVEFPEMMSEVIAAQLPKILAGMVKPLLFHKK

[2] = target: T2, Progesterone receptor (Homo sapiens, UniProt P06401); experiment: Effective concentration for half-maximal activation of human progesterone receptor expressed in CV-1 cells; format: cell-based
T2 sequence (P06401 whole entry): T1 sequence (whole entry)

[3] = target: T2, Progesterone receptor; experiment: Binding affinity for baculovirus-expressed human progesterone receptor isoform A
[4] = target: T3, Glucocorticoid receptor (Homo sapiens, UniProt P04150); experiment: Binding affinity for baculovirus-expressed human glucocorticoid receptor
T3 sequence (P04150 whole entry): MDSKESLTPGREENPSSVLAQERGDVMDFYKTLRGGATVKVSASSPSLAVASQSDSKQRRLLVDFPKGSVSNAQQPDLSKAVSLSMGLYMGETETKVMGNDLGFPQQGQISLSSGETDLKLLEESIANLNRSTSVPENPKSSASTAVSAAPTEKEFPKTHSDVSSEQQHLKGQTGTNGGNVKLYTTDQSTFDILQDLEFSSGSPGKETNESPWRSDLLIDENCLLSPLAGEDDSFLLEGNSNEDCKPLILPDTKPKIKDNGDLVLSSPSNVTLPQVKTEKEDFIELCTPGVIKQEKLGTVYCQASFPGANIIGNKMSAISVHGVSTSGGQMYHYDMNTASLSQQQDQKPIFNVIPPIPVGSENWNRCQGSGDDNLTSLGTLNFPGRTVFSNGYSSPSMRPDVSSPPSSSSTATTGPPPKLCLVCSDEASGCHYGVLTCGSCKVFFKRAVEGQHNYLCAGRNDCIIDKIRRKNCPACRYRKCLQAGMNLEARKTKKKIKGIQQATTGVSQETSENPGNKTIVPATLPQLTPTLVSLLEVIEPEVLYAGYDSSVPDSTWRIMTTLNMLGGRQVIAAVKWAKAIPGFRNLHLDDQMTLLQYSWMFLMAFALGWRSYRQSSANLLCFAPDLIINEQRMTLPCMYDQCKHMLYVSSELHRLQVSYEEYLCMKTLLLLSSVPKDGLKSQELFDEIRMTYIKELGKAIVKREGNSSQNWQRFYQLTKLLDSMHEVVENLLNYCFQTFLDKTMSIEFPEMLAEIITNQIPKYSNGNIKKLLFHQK

[5] = target: T4, Progesterone receptor (Rattus norvegicus) (UniProt Q63449); experiment: Fold induction as increase in BrdU labeling index over estrone treatment alone in lobular-aveolar rat mammary buds by progestin treatment; format: functional
T4 sequence (whole entry): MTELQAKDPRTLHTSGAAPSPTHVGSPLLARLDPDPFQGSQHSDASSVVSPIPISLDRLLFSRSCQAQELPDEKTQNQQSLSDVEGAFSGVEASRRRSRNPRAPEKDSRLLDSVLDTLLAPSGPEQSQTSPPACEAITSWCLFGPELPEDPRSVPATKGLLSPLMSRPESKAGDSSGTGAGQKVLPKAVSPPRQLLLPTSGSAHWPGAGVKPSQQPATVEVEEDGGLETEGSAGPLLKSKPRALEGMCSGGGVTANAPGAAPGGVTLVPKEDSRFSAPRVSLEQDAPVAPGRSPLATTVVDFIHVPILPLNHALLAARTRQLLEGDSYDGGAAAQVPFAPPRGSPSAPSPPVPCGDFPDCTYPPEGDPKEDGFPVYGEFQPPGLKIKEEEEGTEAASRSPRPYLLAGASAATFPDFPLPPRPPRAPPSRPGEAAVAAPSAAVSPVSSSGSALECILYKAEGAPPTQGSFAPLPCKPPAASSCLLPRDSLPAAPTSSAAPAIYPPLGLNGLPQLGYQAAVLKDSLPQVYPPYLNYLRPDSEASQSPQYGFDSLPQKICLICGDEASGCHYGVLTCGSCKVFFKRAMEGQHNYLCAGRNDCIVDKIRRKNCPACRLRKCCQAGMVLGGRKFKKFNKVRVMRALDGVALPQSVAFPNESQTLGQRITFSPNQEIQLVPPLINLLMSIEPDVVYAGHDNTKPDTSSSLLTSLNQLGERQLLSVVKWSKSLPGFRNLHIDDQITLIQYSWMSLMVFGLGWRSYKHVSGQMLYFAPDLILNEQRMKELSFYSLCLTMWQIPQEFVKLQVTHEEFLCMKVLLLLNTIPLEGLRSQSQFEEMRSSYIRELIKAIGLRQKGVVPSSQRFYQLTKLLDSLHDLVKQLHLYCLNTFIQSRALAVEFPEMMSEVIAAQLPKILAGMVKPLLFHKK
Outline: (§1)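 Ovariectomized Sprague-Dawley rats, 4-5 weeks old, groups of 4-5, given estrone 10 µg sc plus oral compound in corn oil (0.5 mL) for 3 days. On day 4, BrdU 200 mg/kg ip; mammary glands taken 3 h later. Frozen sections stained with anti-BrdU/FITC. Labeling index = labeled/lobular area, averaged over 12 fields per gland, as fold over estrone alone.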

[6] = target: T4, Progesterone receptor (Rattus norvegicus); experiment: Fold induction as increase in BrdU labeling index over estrone treatment alone in lobular-aveolar rat mammary buds by progestin treatment at 3 mg/kg; format: functional, organism-based; parameters: dose 3 mg/kg; outline: as §1
[7] = target: T5, Progesterone receptor (Mus musculus) (UniProt Q00175); experiment: Effect on pregnancy in mice as corpora lutea at 3 mg/mouse dose with simultaneous 0.5 mg RU-486 dose; format: functional, organism-based
T5 sequence (whole entry): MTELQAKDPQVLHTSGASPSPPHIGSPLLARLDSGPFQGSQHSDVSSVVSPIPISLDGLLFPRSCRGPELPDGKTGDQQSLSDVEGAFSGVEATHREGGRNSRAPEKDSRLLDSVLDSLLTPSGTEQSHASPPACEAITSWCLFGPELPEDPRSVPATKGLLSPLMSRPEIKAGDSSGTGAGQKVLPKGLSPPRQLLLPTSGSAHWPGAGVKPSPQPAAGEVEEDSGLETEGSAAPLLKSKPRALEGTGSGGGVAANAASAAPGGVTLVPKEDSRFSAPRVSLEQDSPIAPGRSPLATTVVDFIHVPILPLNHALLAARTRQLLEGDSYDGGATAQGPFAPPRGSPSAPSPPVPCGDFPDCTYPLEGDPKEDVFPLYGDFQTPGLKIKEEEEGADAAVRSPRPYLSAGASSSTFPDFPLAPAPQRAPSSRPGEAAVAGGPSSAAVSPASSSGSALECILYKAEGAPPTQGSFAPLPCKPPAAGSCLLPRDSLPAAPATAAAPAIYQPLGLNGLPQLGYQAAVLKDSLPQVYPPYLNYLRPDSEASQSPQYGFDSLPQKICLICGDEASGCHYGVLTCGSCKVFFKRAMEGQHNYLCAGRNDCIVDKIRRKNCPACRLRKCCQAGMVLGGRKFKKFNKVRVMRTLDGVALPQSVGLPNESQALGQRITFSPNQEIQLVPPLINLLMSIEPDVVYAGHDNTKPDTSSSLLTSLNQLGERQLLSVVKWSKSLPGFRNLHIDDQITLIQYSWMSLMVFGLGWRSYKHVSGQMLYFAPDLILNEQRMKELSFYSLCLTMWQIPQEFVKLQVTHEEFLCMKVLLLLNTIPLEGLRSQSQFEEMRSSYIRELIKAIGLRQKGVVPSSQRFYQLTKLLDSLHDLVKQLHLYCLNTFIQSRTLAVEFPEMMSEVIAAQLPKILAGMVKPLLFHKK
Outline: (§2)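 Mature virgin ICR mice, 10-12 weeks old, mated overnight; vaginal plug marks day 1. Oral RU486 0.5 mg (~15 mg/kg), alone or with test compound (mg/mouse), on days 2-4. Compounds in ethanol diluted with corn oil, 0.1 mL. Oil controls. Necropsy on day 8 to count corpora lutea and implantation sites and to score pregnancy. Student t-test.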

[8] = target: T5, Progesterone receptor (Mus musculus); experiment: Effect on pregnancy in mice as corpora lutea at 1 mg/mouse dose with simultaneous 0.5 mg RU-486 dose; format: functional, organism-based; outline: as §2
[9] = target: T5, Progesterone receptor (Mus musculus); experiment: Effect on pregnancy in mice as implantation at 1 mg/mouse dose with simultaneous 0.5 mg RU-486 dose; format: functional; outline: as §2
[10] = target: T5, Progesterone receptor (Mus musculus); experiment: Effect on pregnancy in mice as implantation at 3 mg/mouse dose with simultaneous 0.5 mg RU-486 dose; format: functional; outline: as §2
[11] = target: T5, Progesterone receptor (Mus musculus); experiment: Effect on pregnancy in mice as percent pregnant at 1 mg/mouse dose with simultaneous 0.5 mg RU-486 dose; format: functional; outline: as §2
[12] = target: T5, Progesterone receptor (Mus musculus); experiment: Effect on pregnancy in mice as percent pregnant at 3 mg/mouse dose with simultaneous 0.5 mg RU-486 dose; format: functional; outline: as §2
[13] = target: T5, Progesterone receptor (Mus musculus); experiment: Effect on pregnancy in mice as number pregnant/mated at 1 mg/mouse dose with simultaneous 0.5 mg RU-486 dose; out of 10; format: functional; outline: as §2
[14] = target: T5, Progesterone receptor (Mus musculus); experiment: Effect on pregnancy in mice as number pregnant/mated at 3 mg/mouse dose with simultaneous 0.5 mg RU-486 dose; out of 10; format: functional; outline: as §2

SMILES: CC1=CC(C)(C)Nc2ccc3c(c21)C(c1cccc(Cl)c1)Oc1ccc(F)cc1-3 (single isomer, unassigned; (+)) [listing 1 of 2 here]
Efficacy [1]: 83

SMILES: CC1=CC(C)(C)Nc2ccc3c(c21)C(c1cccc(Cl)c1)Oc1ccc(F)cc1-3 (single isomer, unassigned; (+)) [listing 2 of 2 here]
EC50 [2]: 0.135 µM | Ki [3]: 0.03 µM

SMILES: CC1=CC(C)(C)Nc2ccc3c(c21)C(c1ccc(Cl)c(C)c1)Oc1ccc(Cl)cc1-3 (racemic)
Efficacy [1]: 73 | Ki [4]: 0.014 µM

SMILES: CC1=CC(C)(C)Nc2ccc3c(c21)C(c1cccc(Cl)c1)Oc1ccc(F)cc1-3 (racemic) [listing 1 of 2 here]
Ki [4]: 0.133 µM

SMILES: CC1=CC(C)(C)Nc2ccc3c(c21)C(c1cccc(Cl)c1)Oc1ccc(Cl)cc1-3 (racemic)
Efficacy [1]: 95 | Ki [4]: 0.0063 µM

SMILES: C[C@]12CC[C@@H]3c4ccc(O)cc4CC[C@H]3[C@@H]1CCC2=O
Fold induction [5]: 1 | Fold induction [6]: 24

SMILES: CC1=CC(C)(C)Nc2ccc3c(c21)C(c1cccc(Cl)c1)Oc1ccc(F)cc1-3 (racemic) [listing 2 of 2 here]
Efficacy [1]: 117

SMILES: CC1=CC(C)(C)Nc2ccc3c(c21)C(c1cccc(Cl)c1)Oc1ccc(F)cc1-3 (single isomer, unassigned; (-)) [listing 1 of 2 here]
EC50 [2]: 0.0013 µM | Ki [3]: 0.0001 µM

SMILES: CC1=CC(C)(C)Nc2ccc3c(c21)C(c1cccc(Cl)c1)Oc1ccc(F)cc1-3 (single isomer, unassigned; (-)) [listing 2 of 2 here]
Efficacy [1]: 125 | Fold induction [6]: 3.6

Other lines, results leading:

EC50 [2]: 0.147 µM | Ki [3]: 0.06 µM
SMILES: CC1=CC(C)(C)Nc2ccc3c(c21)C(c1ccc(Cl)c(C)c1)Oc1ccc(F)cc1-3 (stereo in doubt) [listing 1 of 2 here]

Efficacy [1]: 43
SMILES: CC1=CC(C)(C)Nc2ccc3c(c21)C(c1ccc(Cl)c(C)c1)Oc1ccc(F)cc1-3 (stereo in doubt) [listing 2 of 2 here]

EC50 [2]: 0.0024 µM | Ki [3]: 0.0004 µM
SMILES: CC1=CC(C)(C)Nc2ccc3c(c21)C(c1ccc(Cl)c(C)c1)Oc1ccc(F)cc1-3 (single isomer, unassigned; (-)) [listing 1 of 2 here]

Efficacy [1]: 97
SMILES: CC1=CC(C)(C)Nc2ccc3c(c21)C(c1ccc(Cl)c(C)c1)Oc1ccc(F)cc1-3 (racemic) [listing 1 of 2 here]

Ki [4]: 0.21 µM
SMILES: CC1=CC(C)(C)Nc2ccc3c(c21)C(c1ccc(Cl)c(C)c1)Oc1ccc(F)cc1-3 (racemic) [listing 2 of 2 here]

Corpora lutea [7]: 13.8 | Corpora lutea [8]: 13 | Implants [9]: 2.2 | Implants [10]: 6.6 | Pregnant [11]: 30% | Pregnant [12]: 50% | No. pregnant/mated [13]: 3 | No. pregnant/mated [14]: 5
SMILES: CC#C[C@]1(O)CC[C@H]2[C@@H]3CCC4=CC(=O)CCC4=C3[C@@H](c3ccc(N(C)C)cc3)C[C@@]21C.CC1=CC(C)(C)Nc2ccc3c(c21)C(c1ccc(Cl)c(C)c1)Oc1ccc(F)cc1-3

Efficacy [1]: 99 | Fold induction [6]: 2.5
SMILES: CC1=CC(C)(C)Nc2ccc3c(c21)C(c1ccc(Cl)c(C)c1)Oc1ccc(F)cc1-3 (single isomer, unassigned; (-)) [listing 2 of 2 here]
